Our source for the Activity values is ChEMBL document CHEMBL1148955, “Chemical constituents from the Colombian medicinal plant Maytenus laevis” (2004).

The subject of experiment [1] is PBMC. Briefly: Induction of IL10 production in human PBMC at 10 ug/ml after 48 hrs by ELISA. It is filed as functional, cell-based. A digest of the protocol:
(§1)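 PBMCs were isolated from heparinized venous blood by Ficoll-Hypaque density gradient centrifugation. Cells were cultured at 1 × 10^6/mL in RPMI 1640 with 10% fetal calf serum, with or without compound at 1 or 10 µg/mL, for 48 h at 37 °C. Cytokines in the culture supernatants were measured by commercial ELISA kits.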

Experiment [2] has as its system PBMC. Briefly: Induction of IFN-gamma production in human PBMC at 1 ug/ml after 48 hrs by ELISA. It is filed as functional, cell-based. In short, it runs like this: as §1
Experiment [3] deals with PBMC. Briefly: Induction of IL4 production in human PBMC at 10 ug/ml after 48 hrs by ELISA. The class given is functional, cell-based. A digest of the protocol:
as §1

The subject of experiment [4] is PBMC. Briefly: Induction of IL10 production in human PBMC at 1 ug/ml after 48 hrs by ELISA. It is filed as functional, cell-based. A digest of the protocol:
as §1
(In general: ELISA stands for enzyme-linked immunosorbent assay.)

The subject of experiment [5] is PBMC. The experiment can be described thus: Induction of TNFalpha production in human PBMC at 1 ug/ml after 48 hrs by ELISA. It is filed as functional. A digest of the protocol: as §1
The subject of experiment [6] is PBMC. The experiment can be described thus: Induction of IFN-gamma production in human PBMC at 10 ug/ml after 48 hrs by ELISA. It is filed as functional, cell-based. A digest of the protocol: as §1
Experiment [7] has as its system PBMC. Briefly: Induction of IL6 production in human PBMC at 10 ug/ml after 48 hrs by ELISA. It is filed as functional. A digest of the protocol:
as §1

Experiment [8] deals with PBMC. The experiment can be described thus: Induction of IL4 production in human PBMC at 1 ug/ml after 48 hrs by ELISA. It is filed as functional, cell-based. In short, it runs like this: as §1
Experiment [9] relates to PBMC. Briefly: Induction of IL6 production in human PBMC at 1 ug/ml after 48 hrs by ELISA. It is filed as functional. A digest of the protocol:
as §1

The test system of experiment [10] is PBMC. Briefly: Induction of TNFalpha production in human PBMC at 10 ug/ml after 48 hrs by ELISA. It is filed as functional. A digest of the protocol: as §1
The test system of experiment [11] is PBMC. Briefly: Induction of IL12 production in human PBMC at 10 ug/ml after 48 hrs by ELISA. It is filed as functional. In short, it runs like this:
as §1

Experiment [12] has as its system PBMC. The experiment can be described thus: Induction of IL12 production in human PBMC at 1 ug/ml after 48 hrs by ELISA. It is filed as functional. In short, it runs like this:
as §1

Activity calls are given as the source filed them. No cut-off for these calls is given here. Where only a bound is given, the exact number is not on record here.

On to `CC1(C)[C@@H](O)CC[C@]2(C)[C@H]3CC=C4[C@@H]5C[C@@]6(C)C[C@H](OC6=O)[C@]5(C)CC[C@@]4(C)[C@]3(C)CC[C@@H]12` [3-EPIABRUSLACTONE A], for which the result in experiment [1], in experiment [2], in [3], in experiment [4], in [6] and in experiment [8] was inactive. Moreover, the Activity in experiment [5] is less than 7.8 pg/mL; in [7], 308.4 pg/mL; in experiment [9] it was less than 7.8 pg/mL; in experiment [10], less than 7.8 pg/mL; in experiment [11], less than 7.8 pg/mL; in experiment [12], less than 7.8 pg/mL.

Turning to `CC(=O)OC[C@]12[C@H](OC(=O)c3ccccc3)[C@H](OC(C)=O)[C@@H]3[C@@H](OC(C)=O)[C@@]14O[C@@]3(C)COC(=O)c1cccnc1C(C)C(C)C(=O)O[C@@H]([C@H](OC(C)=O)[C@@H]2OC(=O)c1ccccc1)[C@]4(C)O` (stereo partly drawn) [EBENIFOLINE E III], the outcome in experiment [1], in experiment [2], in [3], in experiment [4], in experiment [6] and in [8] was inactive. Further, the Activity in experiment [5], in experiment [7], in experiment [9], in [10], in experiment [11] and in experiment [12] was less than 7.8 pg/mL throughout.

Take `C[C@@H]1O[C@@H](O[C@@H]2[C@@H](O)[C@H](OCCc3ccc(O)c(O)c3)O[C@H](COC(=O)/C=C/c3ccc(O)c(O)c3)[C@H]2O)[C@H](O)[C@H](O)[C@H]1O` [ISOACTEOSIDE]: the result in experiment [1], in experiment [2], in experiment [3], in experiment [4], in [6] and in experiment [8] was inactive. Also, the Activity is less than 7.8 pg/mL in [5]; 175.5 pg/mL in [7]; 101.5 pg/mL in [9]; less than 7.8 pg/mL in experiment [10]; less than 7.8 pg/mL in experiment [11]; less than 7.8 pg/mL in experiment [12].

Consider `CC1(C)[C@H](O)CC[C@]2(C)[C@H]3CC=C4[C@@H]5C[C@](C)(C(=O)O)C[C@@H](O)[C@]5(C)CC[C@@]4(C)[C@]3(C)CC[C@@H]12`, for which the outcome in [1], in [2], in experiment [3], in experiment [4], in [6] and in experiment [8] was inactive. Also, the Activity in experiment [5] was less than 7.8 pg/mL; in experiment [7], 16.2 pg/mL; in experiment [9], 32.2 pg/mL; in [10] it was less than 7.8 pg/mL; in experiment [11] it was less than 7.8 pg/mL; in experiment [12], less than 7.8 pg/mL.

Consider `COc1c(O)cc([C@H]2Oc3cc(O)cc(O)c3C[C@H]2O)cc1O`, for which the result in experiment [1], in experiment [2], in experiment [3], in experiment [4], in experiment [6] and in [8] was inactive. For the same compound, the Activity was less than 7.8 pg/mL in [5]; 662.9 pg/mL in experiment [7]; less than 7.8 pg/mL in experiment [9]; less than 7.8 pg/mL in [10]; less than 7.8 pg/mL in experiment [11]; less than 7.8 pg/mL in experiment [12].

For `CC1(C)[C@@H](O)CC[C@]2(C)[C@H]3CC=C4[C@H]5C[C@](C)(C(=O)O)CC[C@]5(C)CC[C@@]4(C)[C@]3(C)CC[C@@H]12` [EPIKATONIC ACID], the result in [1], in experiment [2], in experiment [3], in experiment [4], in experiment [6] and in experiment [8] was inactive. The Activity in [5] was less than 7.8 pg/mL; in [7], 22.9 pg/mL; in experiment [9], 16.2 pg/mL; in experiment [10], less than 7.8 pg/mL; in experiment [11] it was less than 7.8 pg/mL; in experiment [12] it was less than 7.8 pg/mL.

Consider `COc1ccc(C(=O)O[C@@H]2C[C@](C)(O)[C@H]3[C@H](O[C@@H]4O[C@H](CO)[C@@H](O)[C@H](O)[C@H]4O)OC=C[C@H]32)cc1OC`, for which the outcome in [1], in experiment [2], in [3], in [4], in experiment [6] and in experiment [8] was inactive. Further, the Activity was 12.6 pg/mL in [5]; 38.1 pg/mL in experiment [7]; 849.5 pg/mL in experiment [9]; less than 7.8 pg/mL in [10]; less than 7.8 pg/mL in experiment [11]; 27.2 pg/mL in experiment [12].

Turning to `CC1(C)[C@@H](O)CC[C@]2(C)[C@H]3CC=C4[C@H]5C[C@](C)(C(=O)O)C[C@@H](O)[C@]5(C)CC[C@@]4(C)[C@]3(C)CC[C@@H]12`, the result in experiment [1], in experiment [2], in [3], in experiment [4], in [6] and in [8] was inactive. In addition, the Activity in experiment [5] is less than 7.8 pg/mL; in experiment [7] it was 297.6 pg/mL; in experiment [9], 57.5 pg/mL; in experiment [10], less than 7.8 pg/mL; in [11], less than 7.8 pg/mL; in experiment [12], less than 7.8 pg/mL.

`C[C@@H]1[C@@]23CC[C@H]4[C@@](C)(CC[C@@]5(C)[C@@H]6C[C@](C)(C(=O)O)CC[C@]6(C)CC[C@]45C)[C@@H]2CC[C@@]1(O)OC3` [SALASPERMIC ACID]: the outcome in experiment [1], in experiment [2], in [3], in experiment [4], in [6] and in [8] was inactive. The Activity in experiment [5] is 54.5 pg/mL; in experiment [7], 109.6 pg/mL; in [9], 857.3 pg/mL; in experiment [10], less than 7.8 pg/mL; in experiment [11], less than 7.8 pg/mL; in experiment [12], 21.6 pg/mL.

`C[C@H]1C(=O)CC[C@@H]2[C@]1(C)CC[C@H]1[C@@]2(C)CC[C@@]2(C)[C@@H]3CC(C)(C)CC[C@]3(CO)CC[C@]12C` [CANOPHYLLOL]: the result in experiment [1], in [2], in experiment [3], in [4], in experiment [6] and in experiment [8] was inactive. Besides, the Activity in experiment [5] came out at 132.5 pg/mL; in [7], 2579.2 pg/mL; in [9], 2579.3 pg/mL; in [10], 322.9 pg/mL; in experiment [11] it was 104.3 pg/mL; in [12] it was 47.3 pg/mL.

Regarding `CC1(C)[C@@H](O)CC[C@]2(C)[C@H]3CC=C4[C@@H]5C[C@](C)(C(=O)O)C[C@H](O)[C@]5(C)CC[C@@]4(C)[C@]3(C)CC[C@@H]12` [MAYTENFOLIC ACID], the Activity was less than 7.8 pg/mL in [5]; 76.1 pg/mL in experiment [7]; 380 pg/mL in [9]; less than 7.8 pg/mL in [10]; less than 7.8 pg/mL in experiment [11]; less than 7.8 pg/mL in experiment [12].

Consider `COc1cc(C(=O)O[C@@H]2C[C@](C)(O)[C@H]3[C@H](O[C@@H]4O[C@H](CO)[C@@H](O)[C@H](O)[C@H]4O)OC=C[C@H]32)ccc1O`, for which the result in experiment [1], in [2], in [3], in [4], in experiment [6] and in [8] was inactive. For the same compound, the Activity in [5], in [7], in experiment [9], in experiment [10], in experiment [11] and in experiment [12] was less than 7.8 pg/mL throughout.
